Test results reported in article PMC10012268 (ACS Infectious Diseases, 2023).
pEC50: −log10 of the molar value. Where “and” joins values, the source holds several entries; their conditions need not be identical. Equal entries are not always repeated.

Key:
[1] = system: Pf Dd2 parental line; experiment: 3H-hypoxanthine 72 h assay, Dd2 parental line; format: cell-based; settings: Plasmodium falciparum, DD2, read-out: Pf Dd2 EC50, Dd2 parental line, 3H-hypoxanthine 72 h; average of two experiments
[2] = system: Pf Dd2 expressing ScDHODH; experiment: ScDHODH asexual-stage assay; format: cell-based; settings: Plasmodium falciparum, DD2, 72 h, read-out: Dd2 ScDHODH EC50
Procedure, shortened: (§1)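 Parasites were sorbitol-synchronised one cycle before setup. Ring stages at 0.5% parasitemia and 2% hematocrit were plated onto twofold compound dilutions and incubated at 37 °C for 72 h. Cells were fixed in 0.25% glutaraldehyde (RT, 30 min), stained with 2.5× SYBR Green (37 °C, 30 min) and counted by flow cytometry. EC50 is the average of three independent experiments.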

[3] = system: Pf SB1-A6 strain with a CNV (∼2-fold) and a C276F mutation in DHODH; experiment: SB1-A6 asexual-stage assay; format: cell-based; settings: Plasmodium falciparum, 72 h, read-out: SB1-A6 EC50
Procedure, shortened: as §1

[4] = system: P. falciparum 3D7 parasites; experiment: P. falciparum 3D7 asexual-stage parasite LDH viability assay; format: cell-based, Plasmodium falciparum; settings: for pEC50: Plasmodium falciparum, 3D7, 72 h, read-out: Control compound activity against 3D7 parasites, EC50, 3D7, LDH assay, 72 h, value (SD)
[5] = system: P. berghei ANKA parasites expressing GFP; experiment: Peter's 4 day P. berghei mouse model; format: in vivo; settings: for % parasitemia: average for four mice on day 4; for % reduction in parasitemia: versus the vehicle control, four mice, day 4
Procedure, shortened: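 Swiss mice (four per group) were infected IV with 1 × 10^7 P. berghei ANKA GFPcon-infected erythrocytes from donor mice. Dosing was oral once daily for 4 days, starting 2 h post-infection: test compound at 20 mg/kg in 20% DMSO/60% propylene glycol/20% water, or chloroquine at 10 mg/kg in water. Day-4 parasitemia was measured as GFP+ cells per 100,000 events and by Giemsa smears, with reduction calculated against vehicle.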

[6] = system: 7G8; experiment: 3H-hypoxanthine 72 h assay, 7G8; format: cell-based; settings: Plasmodium falciparum, 7G8, read-out: Pf multidrug-resistant strain EC50 7G8
[7] = system: RF12; experiment: 3H-hypoxanthine 72 h assay, RF12; format: cell-based; settings: Plasmodium falciparum, read-out: Pf multidrug-resistant strain EC50 RF12
[8] = system: K1; experiment: 3H-hypoxanthine 72 h assay, K1; format: cell-based; settings: Plasmodium falciparum, K1, read-out: Pf multidrug-resistant strain EC50 K1
[9] = LogD at pH 7.4; format: physicochemical; settings: 1-octanol/phosphate-buffered saline (1:1, v/v)
[10] = system: HepG2; experiment: HepG2 host cell viability in the liver stage panel; format: cell-based; settings: Homo sapiens, HepG2, 48 h, read-out: HepG2 EC50 (liver stage)
[11] = system: Pf Dd2 strain with an I22L mutation in the Qi site cyt b; experiment: 3H-hypoxanthine 72 h assay, Dd2 cyt b; format: cell-based, Plasmodium falciparum
Procedure, shortened: (§2)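 Asexual blood-stage parasites in hypoxanthine-free RPMI 1640 with HEPES, NaHCO3, neomycin (100 μg/mL) and Albumax II (5 g/L). Infected blood (0.3% parasitemia, 2.5% hematocrit) was exposed to a 10-point serial dilution at 37 °C under 93% N2/4% CO2/3% O2. After 48 h, [3H]-hypoxanthine (0.5 μCi/well) was added for 24 h more. Scintillation cpm were normalised to untreated controls, and logit regression gave values as means of two experiments.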

[12] = Liver microsome stability, mouse; format: in vitro ADME; settings: pooled mouse liver microsomes
Procedure, shortened: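 Test compound (1 μM, phosphate buffer) was incubated with pooled mouse liver microsomes (0.5 mg/mL) at 37 °C, with and without an NADPH regeneration system, sampling at 0, 5, 20, 30, 45 and 60 min. Run in duplicate.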

[13] = system: NF54; experiment: 3H-hypoxanthine 72 h assay, NF54; format: cell-based; settings: Plasmodium falciparum, NF54, read-out: Pf multidrug-resistant strain EC50 NF54
[14] = system: drug-resistant P. falciparum strains; experiment: Profiling against a selection of multidrug-resistant parasites; format: cell-based, Plasmodium falciparum
Procedure, shortened: as §2

[15] = system: mitochondrial electron transport chain of P. falciparum 3D7 asexual parasites; experiment: ETC biosensor / oxygen consumption rate; format: cell-based, Plasmodium falciparum; settings: for effect on malate-dependent oxygen consumption rate (OCR): compounds at 5 μM, malate as the energy source
Procedure, shortened: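 Magnet-purified trophozoite-infected RBCs were saponin-released (0.05%, 37 °C, 3 min) and washed. Parasites were suspended in MAS buffer with 25 mM malate and 0.002% digitonin and seeded at 5 × 10^6 per Cell-Tak-coated well (800g, 10 min). Seahorse XFe96 OCR was read at baseline, after test compound (5 μM final), after TMPD (0.2 mM) with ascorbate (2 mM), then after NaN3 (10 mM). Each cycle was 20 s mix, 1 min wait, 2.5 min measure.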

[16] = Hepatocyte stability, rat; format: in vitro ADME; settings: pooled rat hepatocytes
Procedure, shortened: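 Test compound (1 μM) in Krebs–Henseleit buffer was incubated with pooled rat hepatocytes (1 × 10^6 cells/mL) at 37 °C, 5% CO2, with samples from 0 to 90 min. Reactions were quenched with ice-cold acetonitrile and centrifuged, and supernatants were analysed by LC–MS/MS. Half-life and CLint were derived from parent remaining. Run in duplicate.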

[17] = system: P. falciparum NF54 female gametes; experiment: Dual gamete formation assay; format: cell-based; settings: Plasmodium falciparum, NF54, read-out: female gamete EC50
Procedure, shortened: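 Stage V NF54 gametocyte cultures with >0.2% exflagellation were diluted to 12.5 million cells/mL in gametocyte medium containing 10% human serum and no Albumax. They were dispensed warm (625,000 cells/well) onto the test compound. After ookinete medium was added, plates went to 4 °C for 4 min and then 28 °C for 5 min, followed by 24 h at 28 °C in the dark. Female gametes (Pfs25) were scored from one fluorescence image per well.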

[18] = system: P. berghei EEFs; experiment: Exoerythrocytic stage assay; format: cell-based; settings: Plasmodium berghei, 48 h, read-out: Pb liver stage EEFs EC50 (SD)
[19] = Plasma bioanalysis in the P. berghei mouse model; format: in vivo; settings: 20 mg/kg oral
Procedure, shortened: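 Blood was sampled from P. berghei-infected mice at 2, 6 and 22 h after the first oral 20 mg/kg dose. Plasma compound concentrations were quantified by LCMS.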

[20] = Kinetic aqueous solubility; format: physicochemical; settings: kinetic in PBS
Procedure, shortened: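 Miniaturised shake flask: test compound (200 μM) in PBS pH 7.4 was shaken at 600 rpm, 25 °C for 2 h, filtered, and the filtrate half-diluted in acetonitrile. Run in duplicate.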

[21] = 3D7 parasite EC50 compared to 17

For `O=C1C(O)=C([C@H]2CC[C@H](c3ccc(Cl)cc3)CC2)C(=O)c2ccccc21` [ATQ, atovaquone, reference compound], the pEC50 [1] was 9.00, the pEC50 [2] was < 5.00 and the pEC50 [3] was < 5.00.
With `CCN(CC)CCCC(C)Nc1ccnc2cc(Cl)ccc12` (stereo not drawn) [CQ, chloroquine, reference compound] the pEC50 [4] was 7.46, the “% parasitemia” value ([5]; 10 mg/kg) was 0.02% and the “% reduction in parasitemia” value ([5]; 10 mg/kg) was 99.8%.
With `CCn1cc(-c2nc(C)no2)c(=O)c2cc(F)c(N3CCC(C)CC3)cc21` [Compound 17, 1-Ethyl-6-fluoro-3-(3-methyl-1,2,4-oxadiazol-5-yl)-7-(4-methyl-1-piperidyl)quinolin-4-one] the “in vitro EC99” value [4] was 0.030 µM, the pEC50 [6] was 8.05 and the pEC50 [7] was 8.22. For the same compound, the pEC50 [1] was 8.00, the pEC50 [8] was 8.05 and the logD at 2 h [9] was 2.6. For the same compound, the pEC50 [2] was 5.77, the pEC50 [3] was 5.74 and the pEC50 [10] was < 4.30. The “difference in sensitivity between the ELQ-300 resistant Dd2 strain and the Dd2 parental strain” value (“difference” for short) [11] was “no difference in sensitivity”, the microsomal CLint at 1 μM [12] was 16.2 µL/min/mg and the pEC50 [13] was 7.92. The “potency against each drug-resistant strain compared to the Dd2 and NF54 wild-type parasites” value [14] was “equipotent”, the “OCR upon addition of TMPD” value ([15]; after compound (5 μM), TMPD (cytochrome c electron donor) added) was “rescued” and the “effect on malate-dependent oxygen consumption rate (OCR)” value (shortened to “effect”) [15] was “significantly reduce the OCR”. For the same compound, the hepatocyte CLint at 1 μM [16] was 53.8 µL/min/1e6 cells, the pEC50 [17] was < 4.60 and the pEC50 [18] was > 9.00. For the same compound, the absorption [19] was “moderate absorption”, the “time for which total plasma concentration exceeds the in vitro EC99” value ([19]; after dose 1) was “approximately 12 h” and the “% parasitemia” value ([5]; 20 mg/kg p.o. q.d. days 0-3) was 8.1%. The “% reduction in parasitemia” value ([5]; 20 mg/kg p.o. q.d. days 0-3) was 56% and 56.2%.
In the case of `CCn1cc(C(N)=O)c(=O)c2cc(F)c(N3CCC(C)CC3)cc21` [Compound 22, 1-Ethyl-6-fluoro-7-(4-methyl-1-piperidyl)-4-oxo-quinoline-3-carboxamide], the “fold less active/potent than 17” value [4, 21] was “approximately 20 fold”, the pEC50 [10] was < 4.30 and the “difference” value [11] was “no difference in sensitivity”. It also gave a pEC50 [18] of 7.62.
In the case of `CCNC(=O)c1cn(CC)c2cc(N3CCC(C)CC3)c(F)cc2c1=O` [Compound 23, N,1-Diethyl-6-fluoro-7-(4-methyl-1-piperidyl)-4-oxo-quinoline-3-carboxamide], the “fold less active/potent than 17” value [4, 21] was “approximately 20 fold”.
In the case of `CCn1cc(-c2nc(C)no2)c(=O)c2cc(F)c(N3CCN(C(C)=O)CC3)cc21` [Compound 33, 7-(4-Acetylpiperazin-1-yl)-1-ethyl-6-fluoro-3-(3-methyl-1,2,4-oxadiazol-5-yl)quinolin-4-one], the “effect” value [15] was “does not affect the OCR”.
For `CCn1cc(-c2nc(C)no2)c(=O)c2cc(F)c(N3CCCC(C)C3)cc21` (stereo not drawn) [Compound 34, 1-Ethyl-6-fluoro-3-(3-methyl-1,2,4-oxadiazol-5-yl)-7-(3-methyl-1-piperidyl)quinolin-4-one], the “fold less active/potent than 17” value [4, 21] was 5 fold.
In the case of `CCCC1CCN(c2cc3c(cc2F)c(=O)c(-c2nc(C)no2)cn3CC)CC1` [Compound 38, 1-Ethyl-6-fluoro-3-(3-methyl-1,2,4-oxadiazol-5-yl)-7-(4-propyl-1-piperidyl)quinolin-4-one], the “fold more potent than 17” value [4, 21] was 2 fold.
With `CCn1cc(-c2nc(C)no2)c(=O)c2cc(F)c(N3CCC(C(C)C)CC3)cc21` [Compound 39, 1-Ethyl-6-fluoro-7-(4-isopropyl-1-piperidyl)-3-(3-methyl-1,2,4-oxadiazol-5-yl)quinolin-4-one] the “fold less active/potent than 17” value [4, 21] was 2 fold.
In the case of `CCn1cc(-c2nc(C)no2)c(=O)c2cc(F)c(N3CCC(c4ccccc4)CC3)cc21` [Compound 40, 1-Ethyl-6-fluoro-3-(3-methyl-1,2,4-oxadiazol-5-yl)-7-(4-phenyl-1-piperidyl)quinolin-4-one], the “fold less active/potent than 17” value [4, 21] was 2 fold.
For `CCn1cc(-c2nc(C)no2)c(=O)c2cc(F)c(N3CCC(CN4CCOCC4)CC3)cc21` [Compound 42, 1-Ethyl-6-fluoro-3-(3-methyl-1,2,4-oxadiazol-5-yl)-7-[4-(morpholinomethyl)-1-piperidyl]quinolin-4-one], the “fold less active than the benzyl analog 41” value ([4]; 3D7 parasite EC50 compared to 41) was 30 fold.
With `CCOC(=O)c1cn(CC)c2cc(N3CCC(Cc4ccccc4)CC3)c(F)cc2c1=O` [Compound 43, Ethyl 7-(4-Benzyl-1-piperidyl)-1-ethyl-6-fluoro-4-oxo-quinoline-3-carboxylate] the pEC50 [6] was 7.92, the “aqueous solubility pH 7.4” value [20] was 10.4 μM and the pEC50 [7] was 8.30. The pEC50 [1] was 7.82, the pEC50 [8] was 7.85 and the logD at 2 h [9] was 4.6. For the same compound, the “difference” value [11] was “no difference in sensitivity”, the pEC50 [13] was 7.77 and the “potency against each drug-resistant strain compared to the Dd2 and NF54 wild-type parasites” value [14] was “equipotent”. The hepatocyte CLint at 1 μM [16] was > 92.4 µL/min/1e6 cells.
For `O=C(NCCN1CCCC1)c1cc(-c2ccc(CN3CCOCC3)cc2)nc2ccc(F)cc12` [DDD107498], the pEC50 [1] was 9.40.
With `Cc1cc(Nc2ccc(S(F)(F)(F)(F)F)cc2)n2nc(C(C)(F)F)nc2n1` [DSM265, reference compound] the pEC50 [1] was 7.62, the pEC50 [2] was < 5.00 and the pEC50 [3] was < 5.00. For the same compound, the “effect” value [15] was “had no effect”.
`CC1(C)c2nc(-c3ccc(F)cc3)c(Nc3ccc(F)cc3)n2CCN1C(=O)CN` [KAF156] gave a pEC50 [1] of 8.10.
Compound `CS(=O)(=O)c1ccc(-c2cnc(N)c(-c3ccc(C(F)(F)F)nc3)c2)cc1` [MMV048] has a pEC50 [1] of 7.80.
In the case of `C[C@H]1[C@H](OC(=O)CCC(=O)O)O[C@@H]2O[C@@]3(C)CC[C@H]4[C@H](C)CC[C@@H]1[C@@]24OO3` [artesunate, reference compound], the pEC50 [4] was 8.10.
